# Measurements from different studies.
# Compare with care: the assays were run in different laboratories.
# Target: 5'-AMP-activated protein kinase catalytic subunit alpha-2 (PRKAA2, Homo sapiens, UniProt P54646)
SMILES,observed,method,tested at,remaining binding
O=C(c1ccc(Nc2ncc(Cl)c(-c3cc4ccccc4s3)n2)cc1)N1CCC(N2CCCC2)CC1,binding,competition with immobilised ligand,1 µM,4%
CN(c1nccc(-c2cnn3ncccc23)n1)C1CC1,binding,,1 µM,100%
CC1=C(C#N)[C@@H](c2ccc3[nH]nc(C)c3c2)C(C#N)=C(c2ccc(Cl)cc2)N1,cell-free assay,competition with immobilised ligand,1 µM,95.3%
N[C@H]1CCN(c2nccc(-c3cnn4ncccc34)n2)C1,binding,,1 µM,100%
COc1cnc(Nc2cccc(S(N)(=O)=O)c2)nc1N1CCN(c2ccccc2)C(=O)C1,binding,competition with immobilised ligand,1 µM,100%
Cc1c[nH]c2nccc(Oc3c(F)cc(Nc4cc(Cl)nc(N)n4)cc3F)c12,cell-free assay,competition with immobilised ligand,0.1 µM,89%
C[C@@H](c1ccc(-n2cnc3c(N)ncnc32)cc1)N1CCc2nn(C)c(Cc3ccccc3)c2C1=O,binding,competition with immobilised ligand,0.1 µM,100%
Cc1c(NC(=O)c2cc(C(N)=O)nc3cc(F)ccc23)c(C(F)(F)F)nn1Cc1ccc(C#N)cc1,cell-free assay,competition with immobilised ligand,1 µM,100%
O=C(Nc1c[nH]nc1C(=O)NC1CCNCC1)c1cc(F)cc(F)c1,binding,competition with immobilised ligand,1 µM,100%
O=C(c1ccc(Nc2nccc(-c3cc4ccccc4s3)n2)cc1)N1CCC(N2CCCC2)CC1,binding,competition with immobilised ligand,1 µM,31%
O=C(NCc1ncc(C(F)(F)F)cc1Cl)c1ccc2c(c1)C1(CCS(=O)(=O)CC1)[C@H](C1CC1)N2S(=O)(=O)c1ccc(F)cc1,cell-free assay,competition with immobilised ligand,1 µM,100%
CN(C)c1ncc(F)c(-c2cnn3ncccc23)n1,binding,,1 µM,100%
O=C(c1ccc(Nc2ncc(Cl)c(-c3ccc(Cl)s3)n2)cc1)N1CCC(N2CCCC2)CC1,binding,competition with immobilised ligand,1 µM,8.2%
C[C@@H]1CCN(c2nccc(-c3cnn4ncccc34)n2)C1,binding,,1 µM,74%
CNC(=O)Nc1ccc2c(c1)[C@@]1(CC2)OC(=O)N(CC(=O)N(Cc2ccc(F)cc2)[C@@H](C)C(F)(F)F)C1=O,cell-free assay,competition with immobilised ligand,1 µM,57%
CCN1CCN(Cc2ccc(C(=O)Nc3ccc(C)c(Oc4ccc5c(c4)CC(=O)N5)c3)cc2C(F)(F)F)CC1,binding,competition with immobilised ligand,1 µM,100%
CC1CCCN1c1nccc(-c2cnn3ncccc23)n1 (stereo not shown),binding,,1 µM,100%
O=C(NS(=O)(=O)c1ccc(NCC2CCOCC2)c([N+](=O)[O-])c1)c1ccc(N2CCN(Cc3ccc(C(F)(F)F)cc3-c3ccc(Cl)cc3)CC2)cc1Oc1cnc2[nH]ccc2c1,cell-free assay,competition with immobilised ligand,1 µM,100%
CN(CCCC(F)(F)F)c1nccc(-c2cnn3ncccc23)n1,binding,,1 µM,100%
COc1cnc(Nc2cccc(S(N)(=O)=O)c2)nc1N1CCN(c2ccccc2)CC1,binding,competition with immobilised ligand,1 µM,100%
CNC(=O)Nc1ccc2c(c1)CC[C@@]21OC(=O)N(CC(=O)N(Cc2ccc(F)cc2)[C@@H](C)C(F)(F)F)C1=O,cell-free assay,competition with immobilised ligand,1 µM,99%
COc1ccnn2ncc(-c3ccnc(N(C)C)n3)c12,binding,,1 µM,79%
